Consider 26 molecules from ChEMBL document CHEMBL3758086, “Inhibitory effect of phenothiazine- and phenoxazine-derived chloroacetamides on Leishmania major growth and Trypanosoma brucei trypanothione reductase” (Eur J Med Chem, 2016).

The target in experiment [1] is Trypanothione reductase (Trypanosoma brucei brucei) (UniProt P39051). Briefly: Reversible inhibition of recombinant Trypanosoma brucei trypanothione reductase.
Experiment [2] concerns K562. Briefly: Cytotoxicity against human K562 cells assessed as cell growth inhibition after 48 hrs by Neubauer counting chamber analysis. As to conditions: K562, 48 h. The format is cell-based.
For experiment [3], the system named is Leishmania major. Briefly: Antileishmanial activity against promastigote stage of Leishmania major assessed as inhibition of parasite proliferation after 48 hrs by Alamar Blue assay. The class given is functional, organism-based. Background: Resazurin is reduced to fluorescent resorufin, in cell work by metabolically active cells.
Experiment [4] addresses T1, Tryparedoxin peroxidase (Trypanosoma brucei) (UniProt Q9GU47).
T1 sequence (whole entry): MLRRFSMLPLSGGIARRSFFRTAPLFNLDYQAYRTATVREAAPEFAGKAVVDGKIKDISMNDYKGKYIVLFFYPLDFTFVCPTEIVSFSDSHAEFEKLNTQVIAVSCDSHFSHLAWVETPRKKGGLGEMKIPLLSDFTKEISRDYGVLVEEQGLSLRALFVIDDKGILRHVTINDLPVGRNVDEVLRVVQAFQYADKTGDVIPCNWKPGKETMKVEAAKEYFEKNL
Briefly: Time dependent inhibition of Trypanosoma brucei tryparedoxin peroxidase preincubated for 10 mins in presence of NADPH, tryparedoxin, T(SH)2 followed by addition of hydrogen peroxide. In short, it runs like this: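 Peroxidase cascade mixture of NADPH, T. brucei TR, tryparedoxin, peroxidase, T(SH)2 and inhibitor incubated 10 min, then reaction started with H2O2.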

Experiment [5] has as its target Trypanothione reductase (Trypanosoma brucei brucei) (UniProt P39051). As to conditions: 50 uM.
Experiment [6] shares this target. Briefly: Inhibition of recombinant Trypanosoma brucei trypanothione reductase at 100 uM in presence of NADPH, trypanothione disulphide. In short, it runs like this:
(§1)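 T. brucei TR (1 µM) preincubated at 25 °C in 200 µL TR assay buffer with 400 µM NADPH and compound (25, 50 or 100 µM) or DMSO (5%). At 10, 30, 60, 120 and 180 min, a 5 µL aliquot went into a 1 mL standard assay with 100 µM NADPH, started with 100 µM trypanothione disulfide. Absorbance decrease at 340 nm followed at 25 °C.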

Experiment [7] shares this target. Briefly: Inhibition of recombinant Trypanosoma brucei trypanothione reductase at 25 uM in presence of NADPH, trypanothione disulphide. The essentials: as §1

Active and inactive are the calls of the source. No cut-off for these calls is given here.

Trypanothione reductase (Trypanosoma brucei brucei), sequence (P39051 whole entry, looked up): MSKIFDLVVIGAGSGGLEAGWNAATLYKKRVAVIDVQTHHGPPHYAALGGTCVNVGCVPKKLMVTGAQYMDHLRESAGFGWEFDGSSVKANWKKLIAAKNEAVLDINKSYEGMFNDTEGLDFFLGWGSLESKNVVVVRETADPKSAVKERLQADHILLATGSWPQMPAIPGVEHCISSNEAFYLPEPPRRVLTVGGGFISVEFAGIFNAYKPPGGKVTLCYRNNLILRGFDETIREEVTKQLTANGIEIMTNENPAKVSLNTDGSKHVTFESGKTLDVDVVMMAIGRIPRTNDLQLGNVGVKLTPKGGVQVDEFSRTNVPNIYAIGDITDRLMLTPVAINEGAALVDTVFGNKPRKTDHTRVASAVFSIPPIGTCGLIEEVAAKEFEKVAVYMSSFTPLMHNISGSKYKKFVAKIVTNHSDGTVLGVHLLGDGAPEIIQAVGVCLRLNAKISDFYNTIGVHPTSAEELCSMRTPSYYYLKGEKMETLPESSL

Take `O=C(CCl)N1c2cc(Cl)ccc2Oc2ccc(Cl)cc21`: the inhibition result in experiment [1] is “inactive”. The 50% inhibitory concentration (IC50) (commonly the concentration at which inhibition is half-maximal) was 2.03 µM in experiment [2] and 9.5 µM in experiment [3].
As for `O=C(CCl)N1c2ccccc2Oc2ccc(C(F)(F)F)cc21`, in experiment [1], the inhibition result was “inactive”. For the same molecule, in experiment [3], the IC50 was 9.6 µM.
`O=C(C(Cl)CCl)N1c2ccccc2Oc2ccccc21` (centres undefined): in experiment [1], the inhibition entry is “inactive”. Further, in experiment [3], the IC50 was 9.6 µM.
Take `O=C(CCl)N1c2ccccc2Sc2ccccc21`: the inhibition entry in experiment [1] is “inactive”. Further, in experiment [4], the TDI result is “inactive”. The IC50 worked out at 5 µM in experiment [2] and 9.3 µM in experiment [3].
`N=C(N)c1ccc(OCCCCCOc2ccc(C(=N)N)cc2)cc1`: in experiment [3], the half-inhibitory concentration (IC50) was determined as 84 µM.
As for `O=C(CCl)Nc1cc(Cl)ccc1Oc1ccccc1`, the inhibition entry in experiment [1] was “inactive”. Moreover, the IC50 in experiment [3] was found to be 42.6 µM.
In the case of `O=C(CCCl)N1c2ccccc2Oc2ccc(Cl)cc21`, in experiment [1], the inhibition result was “inactive”. For the same molecule, the results for the half-maximal inhibitory concentration (IC50) in experiment [2] and in experiment [3] were 10.2 µM and 15.7 µM, respectively.
The matching figures for `O=C(C(Cl)Cl)N1c2ccccc2Oc2ccccc21`: “inactive”, greater than 30 µM and 82 µM.
On to `CC(Cl)C(=O)N1c2ccccc2Oc2ccccc21` (centres undefined), for which the inhibition result in experiment [1] is “inactive”. Further, the concentration for half-maximal inhibition (IC50) is greater than 30 µM in experiment [2] and greater than 100 µM in experiment [3].
Consider `O=C(CCl)N1c2ccccc2Oc2ccc(Cl)cc21`, for which the inhibition result in experiment [1] and in experiment [5] was “inactive” in each case. Also, the IC50 in experiment [2] came out at 3 µM; in experiment [3], 7.6 µM.
With `O=C(CCl)N1c2ccccc2COc2ccc(Cl)cc21`, the inhibition entry in experiment [1] is “inactive”. Also, the TDI entry in experiment [4] is “inactive”. The IC50 in experiment [2] amounted to 3.3 µM; in experiment [3], 7.2 µM.
With `CC(=O)N1c2ccccc2Oc2ccc(Cl)cc21`, the inhibition result in experiment [6] and in experiment [1] was “inactive” each time. Also, the figures for the IC50 in experiment [2] and in experiment [3] were greater than 30 µM and greater than 100 µM, respectively.
As to `O=C(CCl)N1c2ccccc2CCc2ccccc21`, in experiment [1], the inhibition entry was “inactive”. Besides, the half-maximal inhibitory concentration (IC50) in experiment [2] was found to be 4.8 µM; in experiment [3] it was 43.3 µM.
With `O=C(CCl)N1c2ccccc2Sc2ccc(Cl)cc21`, the inhibition entry in experiment [1] is “inactive”. The IC50 in experiment [2] was determined as 3.2 µM; in experiment [3], 10.4 µM.
On to `C[C@@H]1[C@H](O)[C@@H](C)/C=C/C=C/C=C/C=C/C=C/C=C/C=C/[C@H](O[C@@H]2O[C@H](C)[C@@H](O)[C@H](N)[C@@H]2O)C[C@@H]2O[C@](O)(C[C@@H](O)C[C@@H](O)[C@H](O)CC[C@@H](O)C[C@@H](O)CC(=O)O[C@H]1C)C[C@H](O)[C@H]2C(=O)O` [AMPHOTERICIN B], for which, in experiment [3], the IC50 was determined as 0.33 µM.
Take `O=C(CCl)N(c1ccccc1)c1cccc(Cl)c1`: the inhibition result in experiment [1] is “inactive”. Further, the half-maximal inhibitory concentration (IC50) in experiment [3] stood at 40.3 µM.
On to `NC[C@@H]1O[C@H](O[C@H]2[C@@H](O)[C@H](O[C@@H]3[C@@H](O)[C@H](N)C[C@H](N)[C@H]3O[C@H]3O[C@H](CO)[C@@H](O)[C@H](O)[C@H]3N)O[C@@H]2CO)[C@H](N)[C@@H](O)[C@@H]1O` [PAROMOMYCIN], for which the IC50 in experiment [3] was greater than 100 µM.
For `ClCCN1c2ccccc2Oc2ccc(Cl)cc21`, the inhibition entry in experiment [1] is “inactive”. Besides, the half-inhibitory concentration (IC50) in experiment [3] was greater than 100 µM.
In the case of `O=C(CCCl)N1c2ccccc2Oc2ccccc21`, the inhibition entry in experiment [1] was “inactive”. Moreover, the IC50 in experiment [2] was found to be 15.2 µM; in experiment [3], 39.1 µM.
On the same counts, the results for `O=C(CCCCl)N1c2ccccc2Oc2ccc(Cl)cc21` are “inactive”, greater than 90 µM and greater than 100 µM.
On to `CCCCCCCCCCCCCCCCOP(=O)([O-])OCC[N+](C)(C)C` [MILTEFOSINE], for which the IC50 in experiment [3] came out at 36 µM.
In the case of `O=C(CCl)N1c2ccccc2C=Cc2ccccc21`, in experiment [1], the inhibition entry is “inactive”. Further, the IC50 in experiment [2] was 6.2 µM; in experiment [3], 48.1 µM.
The matching figures for `N#CCC(=O)N1c2ccccc2Oc2ccccc21`: “inactive”, 23 µM and greater than 100 µM.
Regarding `O=C(CCl)n1c2ccccc2c2ccccc21`, in experiment [1], the inhibition entry is “inactive”. Moreover, the IC50 in experiment [2] was 6.44 µM; in experiment [3] it was greater than 100 µM.
In the case of `Clc1ccc2c(c1)Nc1ccccc1O2`, the inhibition result in experiment [1] and in experiment [7] was “inactive” each time. Further, the IC50 in experiment [3] was determined as 69.2 µM.
For the molecule `O=C(CBr)N1c2ccccc2Oc2ccc(Cl)cc21`, the inhibition result in experiment [1] is “inactive”. Moreover, the IC50 was 6.15 µM in experiment [2] and greater than 100 µM in experiment [3].
